ChEMBL document CHEMBL2177091, “Spirocyclic sulfamides as β-secretase 1 (BACE-1) inhibitors for the treatment of Alzheimer's disease: utilization of structure based drug design, WaterMap, and CNS penetration studies to identify centrally efficacious inhibitors” (J Med Chem, 2012)

Test system: not listed separately
Experiment: in vitro
Conditions: human, liver microsomes

Compound | CLint scaled [mL/min/kg]
CC(C)Oc1cccc(CN2CC[C@]3(CNS(=O)(=O)N3c3cccc(F)c3)C[C@@H]2C)c1 | > 19
CC(C)Oc1cc(CN2CC[C@@]3(C[C@@H]2C)CN(C)S(=O)(=O)N3c2cccc(F)c2)ccc1O | 15.4
CC(=O)Nc1ccc(CN2CC[C@@]3(C[C@@H]2C)CN(C)S(=O)(=O)N3c2cccc(F)c2)cc1 | > 300
CCOc1cc(CN2CC[C@@]3(C[C@@H]2C)CN(C)S(=O)(=O)N3c2cccc(F)c2)ccc1O | 79.9
CC(C)Oc1cccc(CN2CC[C@@]3(C[C@@H]2C)CN(C)S(=O)(=O)N3c2cccc(F)c2)c1 | > 19
CCc1n[nH]c2ccc(CN3CC[C@@]4(C[C@@H]3C)CN(C)S(=O)(=O)N4c3cccc(F)c3)cc12 | 74.2

The remaining lines, values ahead:

CLint scaled [mL/min/kg] | Compound
152 | C[C@H]1C[C@]2(CCN1Cc1ccc(O)cc1)CN(C)S(=O)(=O)N2c1cccc(F)c1
173 | C[C@H]1C[C@]2(CCN1Cc1ccc(O)c(Cl)c1)CN(C)S(=O)(=O)N2c1cccc(F)c1
175 | C[C@H]1C[C@]2(CCN1Cc1ccc3[nH]ccc3c1)CN(C)S(=O)(=O)N2c1cccc(F)c1

Test system: not listed separately
Experiment: Ratio of drug uptake in brain to plasma in FVB/N mouse at 10 mg/kg, sc after 60 mins
Assay type: ADME, organism-based
Parameters: dose 10 mg/kg, route subcutaneous
Conditions: brain and plasma, read-out: BPR
How it was run: (§1)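 Mice dosed 10 mg/kg subcutaneously; plasma and brain exposures taken at 60 min. Unbound fractions determined by equilibrium dialysis.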

Kp at 1 h | Compound
0.67 | CC(C)Oc1cccc(CN2CC[C@]3(CNS(=O)(=O)N3c3cccc(F)c3)C[C@@H]2C)c1
0.35 | CC(C)Oc1cc(CN2CC[C@@]3(C[C@@H]2C)CN(C)S(=O)(=O)N3c2cccc(F)c2)ccc1O
0.97 | CC(C)Oc1cccc(CN2CC[C@@]3(C[C@@H]2C)CN(C)S(=O)(=O)N3c2cccc(F)c2)c1

Test system: Plasma
Experiment: Fraction unbound in FVB/N mouse plasma at 1 uM after 6 hrs by equilibrium dialysis
Assay type: ADME, cell-free
Conditions: not given

Cp(f) | Compound
0.041 | CC(C)Oc1cccc(CN2CC[C@]3(CNS(=O)(=O)N3c3cccc(F)c3)C[C@@H]2C)c1
0.17 | CC(C)Oc1cc(CN2CC[C@@]3(C[C@@H]2C)CN(C)S(=O)(=O)N3c2cccc(F)c2)ccc1O
0.036 | CC(C)Oc1cccc(CN2CC[C@@]3(C[C@@H]2C)CN(C)S(=O)(=O)N3c2cccc(F)c2)c1

Test system: not listed separately
Experiment: Intrinsic clearance in rat liver microsomes
Assay type: ADME, Microsome
Conditions: read-out: CLH

CLint scaled [mL/min/kg] | Compound
> 65.5 | CC(C)Oc1cccc(CN2CC[C@]3(CNS(=O)(=O)N3c3cccc(F)c3)C[C@@H]2C)c1
59.7 | CC(C)Oc1cc(CN2CC[C@@]3(C[C@@H]2C)CN(C)S(=O)(=O)N3c2cccc(F)c2)ccc1O
> 65.5 | CC(C)Oc1cccc(CN2CC[C@@]3(C[C@@H]2C)CN(C)S(=O)(=O)N3c2cccc(F)c2)c1

Test system: not listed separately
Experiment: Ratio of free drug concentration in brain to free drug concentration in plasma in FVB/N mouse at 10 mg/kg, sc after 60 mins
Assay type: ADME, organism-based
Parameters: dose 10 mg/kg, route subcutaneous
Conditions: brain and plasma (free concentrations), read-out: K(p,uu,brain)
How it was run: as §1

Kp uu at 1 h | Compound
0.22 | CC(C)Oc1cccc(CN2CC[C@]3(CNS(=O)(=O)N3c3cccc(F)c3)C[C@@H]2C)c1
0.27 | CC(C)Oc1cc(CN2CC[C@@]3(C[C@@H]2C)CN(C)S(=O)(=O)N3c2cccc(F)c2)ccc1O
0.65 | CC(C)Oc1cccc(CN2CC[C@@]3(C[C@@H]2C)CN(C)S(=O)(=O)N3c2cccc(F)c2)c1
